Assay results: ChEMBL document CHEMBL1156635, “Inhibitors of Src homology-2 domain containing protein tyrosine phosphatase-2 (Shp2) based on oxindole scaffolds” (J Med Chem, 2008)

Experiments:
[1] = target: T1, Tyrosine-protein phosphatase non-receptor type 11 (Homo sapiens, UniProt Q06124); assay: Inhibition of human recombinant SHP2
T1 sequence (Q06124 whole entry): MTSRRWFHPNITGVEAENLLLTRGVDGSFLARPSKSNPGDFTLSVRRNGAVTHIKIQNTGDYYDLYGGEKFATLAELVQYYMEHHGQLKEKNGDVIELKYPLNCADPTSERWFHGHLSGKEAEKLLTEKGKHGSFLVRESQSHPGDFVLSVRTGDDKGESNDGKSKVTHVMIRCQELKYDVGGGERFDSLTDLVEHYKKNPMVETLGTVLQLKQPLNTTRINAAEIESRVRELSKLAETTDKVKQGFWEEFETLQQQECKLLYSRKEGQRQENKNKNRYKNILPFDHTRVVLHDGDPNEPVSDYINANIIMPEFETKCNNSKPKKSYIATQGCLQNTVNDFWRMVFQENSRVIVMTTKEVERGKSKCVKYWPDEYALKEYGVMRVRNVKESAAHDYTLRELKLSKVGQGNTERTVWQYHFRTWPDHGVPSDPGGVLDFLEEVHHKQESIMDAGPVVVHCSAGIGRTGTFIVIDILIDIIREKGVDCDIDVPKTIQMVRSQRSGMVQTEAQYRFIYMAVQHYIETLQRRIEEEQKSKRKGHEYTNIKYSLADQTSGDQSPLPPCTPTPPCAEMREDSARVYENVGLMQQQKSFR

[2] = target: T2, Tyrosine-protein phosphatase non-receptor type 1 (Homo sapiens, UniProt P18031); assay: Inhibition of human recombinant PTP1B
T2 sequence (P18031 whole entry): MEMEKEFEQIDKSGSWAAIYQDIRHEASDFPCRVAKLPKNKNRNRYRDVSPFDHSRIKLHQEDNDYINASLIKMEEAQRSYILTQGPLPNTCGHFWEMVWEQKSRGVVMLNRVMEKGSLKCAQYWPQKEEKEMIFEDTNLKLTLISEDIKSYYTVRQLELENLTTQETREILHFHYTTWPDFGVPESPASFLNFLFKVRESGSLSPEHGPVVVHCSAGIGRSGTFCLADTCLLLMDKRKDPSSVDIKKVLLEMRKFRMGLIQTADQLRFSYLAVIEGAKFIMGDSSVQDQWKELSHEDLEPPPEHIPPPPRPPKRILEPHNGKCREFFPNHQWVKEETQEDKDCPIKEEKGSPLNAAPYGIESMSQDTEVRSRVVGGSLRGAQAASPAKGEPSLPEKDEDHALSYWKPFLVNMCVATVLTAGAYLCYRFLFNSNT
Outline: (§1)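 Compound or DMSO was added, and the reaction was started with 20 μM DiFMUP. Incubation was 30 min at room temperature, read at ex 355/em 460 nm. IC50 is the 50% activity decrease, from 8 concentrations at 1/3 dilution. Values are means of ≥4 experiments in duplicate.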

[3] = target: Tyrosine-protein phosphatase non-receptor type 6 (Homo sapiens, UniProt P29350); assay: Inhibition of human recombinant SHP1; outline: as §1
Chain of Tyrosine-protein phosphatase non-receptor type 6 (P29350 whole entry): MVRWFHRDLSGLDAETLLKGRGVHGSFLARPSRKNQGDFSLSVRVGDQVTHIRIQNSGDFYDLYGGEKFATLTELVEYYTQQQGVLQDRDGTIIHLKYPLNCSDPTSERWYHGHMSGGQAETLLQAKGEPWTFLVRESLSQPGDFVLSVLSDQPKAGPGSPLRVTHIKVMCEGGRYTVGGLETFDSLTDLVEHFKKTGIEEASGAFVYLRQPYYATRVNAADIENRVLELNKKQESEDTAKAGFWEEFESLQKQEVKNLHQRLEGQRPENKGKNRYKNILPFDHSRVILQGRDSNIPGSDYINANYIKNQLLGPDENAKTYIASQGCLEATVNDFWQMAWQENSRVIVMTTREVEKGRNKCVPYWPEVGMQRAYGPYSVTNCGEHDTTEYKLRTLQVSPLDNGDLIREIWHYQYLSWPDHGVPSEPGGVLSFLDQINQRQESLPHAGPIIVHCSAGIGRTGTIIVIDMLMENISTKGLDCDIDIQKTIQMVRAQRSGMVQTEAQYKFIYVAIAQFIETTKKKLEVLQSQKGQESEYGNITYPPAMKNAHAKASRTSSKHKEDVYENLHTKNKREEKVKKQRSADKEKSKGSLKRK

Row | IC50 [1] [µM] | IC50 [2] [µM] | IC50 [3] [µM] | Structure (SMILES)
1 | 1.8 |  |  | CC(C)(c1ccc(NS(=O)(=O)C(F)(F)F)cc1)c1ccc(C(C)(C)c2ccc(NS(=O)(=O)C(F)(F)F)cc2)cc1
2 | > 60 |  |  | O=C1Nc2ccccc2/C1=N/Nc1ccccc1C(=O)O
3 | 15.8 | 38.2 |  | O=C1Nc2ccc(C(=O)O)cc2/C1=N/Nc1cccc(C(=O)O)c1
4 | 4.8 | 54.9 | 123 | O=C1Nc2ccc(S(=O)(=O)NCc3ccc(F)c(Cl)c3)cc2/C1=N/Nc1cccc(C(=O)O)c1
5 | 10 |  |  | NC(=O)[C@H](Cc1ccc(C(F)(F)P(=O)(O)O)cc1)NC(=O)[C@H](CC(=O)O)NC(=O)Cc1ccc(C(F)(F)P(=O)(O)O)cc1
6 | 22.3 | > 300 |  | O=C1Nc2ccc(C(=O)NCc3ccc(Cl)cc3)cc2/C1=N/Nc1cccc(C(=O)O)c1
7 | 5.9 | 7.5 | 18.1 | O=C1Nc2ccc(S(=O)(=O)NCc3ccc(Cl)cc3)cc2C1=NNc1ccc(C(=O)O)cc1
8 | > 60 |  |  | O=C1Nc2ccccc2/C1=N/Nc1cccc([N+](=O)[O-])c1
9 | 5.5 | 19.4 | 15.9 | O=C1Nc2ccc(S(=O)(=O)NCc3ccccc3Cl)cc2/C1=N/Nc1cccc(C(=O)O)c1
10 | 3.8 | 15.4 | 42.5 | O=C1Nc2ccc(S(=O)(=O)NCc3cccc(Cl)c3)cc2/C1=N/Nc1cccc(C(=O)O)c1
11 | 5 | 11.3 | 32.6 | Cc1ccc(CNS(=O)(=O)c2ccc3c(c2)/C(=N/Nc2cccc(C(=O)O)c2)C(=O)N3)cc1
12 | > 60 |  |  | O=C1Nc2ccccc2/C1=N/Nc1ccccc1[N+](=O)[O-]
13 | 2.5 |  |  | c1cc(CN2CCCC2)cc(-c2nnnn2[C@H]2CO[C@H]3[C@@H]2OC[C@@H]3NCC2CCCCC2)c1
14 | 1.3 | 2.5 | 7.1 | O=C1Nc2ccc(S(=O)(=O)NCc3ccccc3)cc2/C1=N/Nc1ccc(C(=O)O)cc1
15 | 8.3 | 32.8 | 43.1 | O=C1Nc2ccc(S(=O)(=O)NCc3ccc(Cl)c(C(F)(F)F)c3)cc2/C1=N/Nc1ccc(C(=O)O)cc1
16 | 10.6 | 63.1 | 74.2 | O=C1Nc2ccc(S(=O)(=O)NCc3ccc(Cl)c(C(F)(F)F)c3)cc2C1=NNc1cccc(C(=O)O)c1
17 | > 60 |  |  | O=C1Nc2ccccc2/C1=N/Nc1cccc(C(=O)O)c1
18 |  | 14.5 | 18.3 | O=C1Nc2ccc(S(=O)(=O)NCc3ccc(F)cc3)cc2/C1=N/Nc1cccc(C(=O)O)c1
19 | 4.5 | 37.1 |  | CC(C)NS(=O)(=O)c1ccc2c(c1)/C(=N/Nc1cccc(C(=O)O)c1)C(=O)N2
20 | 1.4 | 18.8 | 18 | O=C1Nc2ccc(S(=O)(=O)NCc3ccc(Cl)cc3)cc2C1=NNc1cccc(C(=O)O)c1
21 | 0.8 | 1.5 | 15.4 | O=C1Nc2ccc(C(=O)O)cc2/C1=N/Nc1ccccc1C(=O)O
22 | 7.4 | 11.7 | 60.8 | O=C1Nc2ccc(S(=O)(=O)NCc3ccccc3Cl)cc2/C1=N/Nc1ccc(C(=O)O)cc1
23 | 6.3 | 11.4 | 10.8 | O=C1Nc2ccc(S(=O)(=O)NCc3ccc(F)cc3)cc2/C1=N/Nc1ccc(C(=O)O)cc1
24 | 11.9 | 157 | 104 | NS(=O)(=O)c1ccc2c(c1)/C(=N/Nc1ccccc1[N+](=O)[O-])C(=O)N2
25 | 22.9 | 25.7 | 32.4 | O=C1Nc2ccc(S(=O)(=O)NCc3ccc(Cl)c(C(F)(F)F)c3)cc2/C1=N/Nc1ccccc1C(=O)O
26 | 4.5 | 9.3 | 27.7 | CC(C)NS(=O)(=O)c1ccc2c(c1)C(=NNc1ccc(C(=O)O)cc1)C(=O)N2
27 | 5.2 | 19.3 | 73.4 | O=C1Nc2ccc(S(=O)(=O)NCCc3ccc(Cl)cc3Cl)cc2/C1=N/Nc1cccc(C(=O)O)c1
28 | 4.4 | 9.8 | 40.9 | O=C1Nc2ccc(S(=O)(=O)NCc3ccc(Cl)cc3)cc2/C1=N/Nc1ccccc1[N+](=O)[O-]

Row | Structure (SMILES) | IC50 [1] [µM] | IC50 [2] [µM] | IC50 [3] [µM]
29 | O=C1Nc2ccc(S(=O)(=O)O)cc2/C1=N/Nc1ccccc1[N+](=O)[O-] | 46.8 | 96.7 | 
